Measured values: ChEMBL document CHEMBL4052710 (Bioorg Med Chem Lett, 2017)
Active and inactive are the calls of the source. No cut-off for these calls is given here.

How the values were obtained:
T47D [1] = assay: Induction of cell cycle arrest in human T47D cells assessed as increase in G2 phase accumulation at 0.1 to 1 uM incubated for 24 hrs by flow cytometry; format: functional, cell-based
Summary of the method: (§1)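 Cells were treated for 24 h with compound at 0.1, 0.5 and 1 µM, with LEE011 or vehicle (DMSO) alongside. Cell-cycle phase distribution was then determined by flow cytometry.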

T47D [2] = assay: Induction of cell cycle arrest in human T47D cells assessed as reduction in S phase accumulation at 0.1 to 1 uM incubated for 24 hrs by flow cytometry; format: functional, cell-based; summary of the method: as §1
T47D [3] = assay: Induction of apoptosis in human T47D cells assessed as necrotic cells level at 1 uM incubated for 48 hrs by annexin V-FITC and propidium iodide staining based flow cytometry (reference value: 2.79%); format: functional
T47D [4] = assay: Growth inhibition of human T47D cells incubated for 72 hrs by CCK8 assay; format: functional, cell-based
4T1 = assay: Antitumor activity against mouse 4T1 cells xenografted in BALB/C mouse assessed as inhibition of tumor growth at 50 to 150 mg/kg/day, ip dosed for 21 consecutive days; format: functional, organism-based
Summary of the method: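 Cells implanted orthotopically into mammary fat pads of female BALB/c mice aged 6-8 weeks. Dosing began once tumours averaged 100 mm3: daily IP injection at 50, 100 or 150 mg/kg/day for 21 consecutive days, with a solvent control group. Tumour volume and body weight were followed, given as mean ± SD.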

SiHa = assay: Growth inhibition of human SiHa cells incubated for 72 hrs at 1 uM by CCK8 assay; format: functional; settings: read-out: GI
Summary of the method: (§2)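 CCK8 viability assay on a panel of human cancer cell lines, with an initial screen at fixed concentrations of 1 µM and 10 µM.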

NCI-H460 [5] = assay: Growth inhibition of human H460 cells incubated for 72 hrs at 10 uM by CCK8 assay; format: functional; settings: NCI-H460, 72 h, read-out: GI; summary of the method: as §2
T47D [6] = assay: Induction of apoptosis in human T47D cells assessed as early apoptotic cells level at 0.25 uM incubated for 48 hrs by annexin V-FITC and propidium iodide staining based flow cytometry (reference value: 0.75%); format: functional
T47D [7] = assay: Induction of apoptosis in human T47D cells assessed as viable cells level at 0.25 uM incubated for 48 hrs by annexin V-FITC and propidium iodide staining based flow cytometry (reference value: 96%); format: functional
NCI-H460 [8] = assay: Growth inhibition of human H460 cells incubated for 72 hrs by CCK8 assay; format: functional, cell-based; settings: NCI-H460, 72 h
[9] = biological target: CDK6/cyclin D3 (Homo sapiens) (UniProt P30281+Q00534); assay: Inhibition of human CDK6/CyclinD3 at 1 uM by enzymatic radiometric assay; format: protein-complex assay
T47D [10] = assay: Induction of apoptosis in human T47D cells assessed as necrotic cells level at 0.5 uM incubated for 48 hrs by annexin V-FITC and propidium iodide staining based flow cytometry (reference value: 2.79%); format: functional
[11] = biological target: CDK7/Cyclin H/MNAT1 (Homo sapiens) (UniProt P51946+P50613+P51948); assay: Inhibition of human CDK7/CyclinH/MAT1 at 1 uM by enzymatic radiometric assay; format: protein-complex assay
T47D [12] = assay: Induction of apoptosis in human T47D cells assessed as late apoptotic cells level at 1 uM incubated for 48 hrs by annexin V-FITC and propidium iodide staining based flow cytometry (reference value: 0.48%); format: functional
[13] = biological target: CDK9/cyclin T1 (Homo sapiens) (UniProt O60563+P50750); assay: Inhibition of human CDK9/CyclinT1 at 1 uM by enzymatic radiometric assay; format: protein-complex assay
CDK4/Cyclin D3 = CDK4/Cyclin D3 (Homo sapiens, UniProt P11802); assay: Inhibition of human CDK4/CyclinD3 by enzymatic radiometric assay; format: protein-complex assay
Summary of the method: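 CDK4 activity measured with the Eurofins KinaseProfiler. IC50 and inhibition values are means of two independent experiments.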

T47D [14] = assay: Inhibition of cell migration of human T47D cells at 0.5 to 5 uM incubated for 16 hrs by transwell cell migration assay; format: functional, cell-based
Summary of the method: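 T47D cells were assayed by transwell migration. After 16 h incubation, migrated cells were counted by microscope in five random fields per chamber.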

OVCAR-5 = assay: Growth inhibition of human OVCAR5 cells incubated for 72 hrs at 1 uM by CCK8 assay; format: functional; settings: OVCAR-5, 72 h, read-out: GI; summary of the method: as §2
T47D [15] = assay: Induction of apoptosis in human T47D cells assessed as viable cells level at 5 uM incubated for 48 hrs by annexin V-FITC and propidium iodide staining based flow cytometry (reference value: 96%); format: functional
T47D [16] = assay: Induction of cell cycle arrest in human T47D cells assessed as increase in G0/G1 phase accumulation at 0.1 to 1 uM incubated for 24 hrs by flow cytometry; format: functional, cell-based; summary of the method: as §1
[17] = biological target: CDK2/Cyclin A2 (Homo sapiens) (UniProt P24941+P20248); assay: Inhibition of human CDK2/CyclinA at 1 uM by enzymatic radiometric assay; format: protein-complex assay
Summary of the method: (§3)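 Kinase panel run through the Eurofins KinaseProfiler, with compound at a fixed 1 µM. Values are means of two independent experiments.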

[18] = biological target: T1, Cyclin-dependent kinase 5/CDK5 activator 1 (Homo sapiens) (UniProt Q00535+Q15078); assay: Inhibition of human CDK5/p25 at 1 uM by enzymatic radiometric assay; format: protein-complex assay
[19] = biological target: CDK3/Cyclin E (Homo sapiens) (UniProt P24864+Q00526); assay: Inhibition of human CDK3/CyclinE at 1 uM by enzymatic radiometric assay; format: protein-complex assay; summary of the method: as §3
T47D [20] = assay: Induction of apoptosis in human T47D cells assessed as late apoptotic cells level at 0.25 uM incubated for 48 hrs by annexin V-FITC and propidium iodide staining based flow cytometry (reference value: 0.48%); format: functional
T47D [21] = assay: Induction of apoptosis in human T47D cells assessed as late apoptotic cells level at 5 uM incubated for 48 hrs by annexin V-FITC and propidium iodide staining based flow cytometry (reference value: 0.48%); format: functional
CDK9/cyclin T1 = CDK9/cyclin T1 (Homo sapiens, UniProt P50750); assay: Inhibition of human CDK9/CyclinT1 by enzymatic radiometric assay; format: protein-complex assay
Summary of the method: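 IC50 was determined through a commercial kinase profiling service. Values are the mean of two independent experiments.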

HeLa = assay: Growth inhibition of human HeLa cells incubated for 72 hrs at 1 uM by CCK8 assay; format: functional; settings: read-out: GI; summary of the method: as §2
T47D [22] = assay: Growth inhibition of human T47D cells incubated for 72 hrs at 10 uM by CCK8 assay; format: functional; settings: read-out: GI; summary of the method: as §2
[23] = biological target: Cyclin-dependent kinase 2/cyclin E1 (Homo sapiens) (UniProt P24864+P24941); assay: Inhibition of human CDK2/CyclinE at 1 uM by enzymatic radiometric assay; format: protein-complex assay; summary of the method: as §3
[24] = biological target: Cyclin-dependent kinase 1/cyclin B1 (Homo sapiens) (UniProt P06493+P14635); assay: Inhibition of human CDK1/CyclinB at 1 uM by enzymatic radiometric assay; format: protein-complex assay; summary of the method: as §3
[25] = biological target: T1, Cyclin-dependent kinase 5/CDK5 activator 1 (Homo sapiens); assay: Inhibition of human CDK5/p35 at 1 uM by enzymatic radiometric assay; format: protein-complex assay
NCI-H1299 = assay: Growth inhibition of human H1299 cells incubated for 72 hrs at 1 uM by CCK8 assay; format: functional; settings: NCI-H1299, 72 h, read-out: GI; summary of the method: as §2
A549 = assay: Growth inhibition of human A549 cells incubated for 72 hrs at 1 uM by CCK8 assay; format: functional; settings: A549, 72 h, read-out: GI; summary of the method: as §2
[26] = biological target: CDK12/Cyclin K (Homo sapiens) (UniProt O75909+Q9NYV4); assay: Inhibition of human CDK12/CyclinK at 1 uM by enzymatic radiometric assay; format: protein-complex assay; summary of the method: as §3

T1 sequence (Q00535 whole entry): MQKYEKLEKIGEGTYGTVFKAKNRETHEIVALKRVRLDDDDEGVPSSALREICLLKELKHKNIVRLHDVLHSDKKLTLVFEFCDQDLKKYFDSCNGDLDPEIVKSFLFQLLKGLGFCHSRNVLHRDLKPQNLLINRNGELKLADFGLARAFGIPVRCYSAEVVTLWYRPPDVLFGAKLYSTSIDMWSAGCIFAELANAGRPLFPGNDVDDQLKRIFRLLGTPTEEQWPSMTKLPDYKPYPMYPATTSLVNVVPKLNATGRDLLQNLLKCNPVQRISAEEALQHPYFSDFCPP
T1 sequence (Q15078 99-307 partner limits assumed): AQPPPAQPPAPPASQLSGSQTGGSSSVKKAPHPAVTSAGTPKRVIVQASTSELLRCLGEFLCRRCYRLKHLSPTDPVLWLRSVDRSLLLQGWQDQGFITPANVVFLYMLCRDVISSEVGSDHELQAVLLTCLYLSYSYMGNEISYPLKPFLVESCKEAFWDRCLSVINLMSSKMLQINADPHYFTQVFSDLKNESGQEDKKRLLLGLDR
CDK9/cyclin T1, sequence (O60563 whole entry): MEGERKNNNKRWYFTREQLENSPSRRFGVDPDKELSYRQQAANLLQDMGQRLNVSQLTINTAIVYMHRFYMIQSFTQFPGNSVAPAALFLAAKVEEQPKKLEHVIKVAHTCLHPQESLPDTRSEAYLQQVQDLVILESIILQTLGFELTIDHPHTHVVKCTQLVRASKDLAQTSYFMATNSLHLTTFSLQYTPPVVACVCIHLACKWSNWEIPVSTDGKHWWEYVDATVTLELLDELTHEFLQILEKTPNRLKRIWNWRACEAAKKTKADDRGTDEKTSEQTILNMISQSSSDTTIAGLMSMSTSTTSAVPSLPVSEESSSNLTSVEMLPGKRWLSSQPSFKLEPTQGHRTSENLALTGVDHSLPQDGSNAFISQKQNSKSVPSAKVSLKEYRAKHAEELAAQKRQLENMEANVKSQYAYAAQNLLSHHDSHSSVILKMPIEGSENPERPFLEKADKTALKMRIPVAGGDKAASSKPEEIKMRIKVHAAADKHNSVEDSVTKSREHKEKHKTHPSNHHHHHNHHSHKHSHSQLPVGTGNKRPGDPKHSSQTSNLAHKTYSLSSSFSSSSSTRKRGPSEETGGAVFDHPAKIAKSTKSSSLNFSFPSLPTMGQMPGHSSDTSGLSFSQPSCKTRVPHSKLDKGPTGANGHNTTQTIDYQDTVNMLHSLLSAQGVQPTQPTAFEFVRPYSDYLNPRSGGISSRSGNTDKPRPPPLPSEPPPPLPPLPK
CDK9/cyclin T1, sequence (P50750 whole entry): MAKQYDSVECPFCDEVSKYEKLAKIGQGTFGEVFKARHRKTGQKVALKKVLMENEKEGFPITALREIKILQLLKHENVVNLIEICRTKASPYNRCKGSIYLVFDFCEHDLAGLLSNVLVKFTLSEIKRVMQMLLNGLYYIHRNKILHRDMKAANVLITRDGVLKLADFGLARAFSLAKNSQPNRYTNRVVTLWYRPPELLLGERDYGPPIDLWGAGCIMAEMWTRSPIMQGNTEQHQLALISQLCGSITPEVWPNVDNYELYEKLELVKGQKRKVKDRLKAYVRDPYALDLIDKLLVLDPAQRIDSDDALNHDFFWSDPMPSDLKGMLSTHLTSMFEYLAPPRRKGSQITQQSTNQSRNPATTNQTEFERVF
CDK3/Cyclin E (Homo sapiens), sequence (P24864 whole entry, looked up): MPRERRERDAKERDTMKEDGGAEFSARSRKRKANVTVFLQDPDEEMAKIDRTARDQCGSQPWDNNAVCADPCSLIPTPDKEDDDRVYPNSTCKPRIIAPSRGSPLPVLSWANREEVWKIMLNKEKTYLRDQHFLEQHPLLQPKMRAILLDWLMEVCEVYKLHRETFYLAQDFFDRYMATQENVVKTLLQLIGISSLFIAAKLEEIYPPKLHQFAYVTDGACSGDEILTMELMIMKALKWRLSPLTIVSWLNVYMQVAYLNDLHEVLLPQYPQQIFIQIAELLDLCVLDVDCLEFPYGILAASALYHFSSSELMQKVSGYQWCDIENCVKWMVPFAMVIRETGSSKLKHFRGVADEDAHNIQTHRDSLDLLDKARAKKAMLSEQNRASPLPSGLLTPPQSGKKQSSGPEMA
CDK3/Cyclin E (Homo sapiens), sequence (Q00526 whole entry, looked up): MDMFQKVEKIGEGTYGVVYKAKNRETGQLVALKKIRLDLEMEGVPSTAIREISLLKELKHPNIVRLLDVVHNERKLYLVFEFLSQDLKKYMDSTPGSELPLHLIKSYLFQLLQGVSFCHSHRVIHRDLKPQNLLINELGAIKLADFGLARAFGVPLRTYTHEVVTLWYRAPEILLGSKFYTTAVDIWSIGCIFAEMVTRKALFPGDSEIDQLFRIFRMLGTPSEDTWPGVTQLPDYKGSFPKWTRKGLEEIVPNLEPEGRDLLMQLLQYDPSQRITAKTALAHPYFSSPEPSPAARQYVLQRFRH
CDK4/Cyclin D3, sequence (P11802 whole entry): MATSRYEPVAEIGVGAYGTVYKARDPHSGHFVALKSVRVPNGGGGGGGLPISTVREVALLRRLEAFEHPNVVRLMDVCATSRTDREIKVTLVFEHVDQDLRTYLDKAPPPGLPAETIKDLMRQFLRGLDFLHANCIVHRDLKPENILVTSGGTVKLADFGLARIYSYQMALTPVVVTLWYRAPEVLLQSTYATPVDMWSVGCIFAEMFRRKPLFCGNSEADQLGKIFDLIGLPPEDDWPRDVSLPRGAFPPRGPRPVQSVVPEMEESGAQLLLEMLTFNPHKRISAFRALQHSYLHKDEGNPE
CDK4/Cyclin D3, sequence (P30281 whole entry, further chain): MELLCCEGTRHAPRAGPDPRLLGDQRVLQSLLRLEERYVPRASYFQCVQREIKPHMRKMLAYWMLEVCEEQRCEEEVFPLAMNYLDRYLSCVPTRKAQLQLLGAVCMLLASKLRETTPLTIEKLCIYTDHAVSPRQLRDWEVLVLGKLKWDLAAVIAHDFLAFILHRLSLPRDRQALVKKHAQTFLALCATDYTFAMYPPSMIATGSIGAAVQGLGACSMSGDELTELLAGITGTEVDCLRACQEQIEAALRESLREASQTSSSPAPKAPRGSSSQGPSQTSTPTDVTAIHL
Cyclin-dependent kinase 1/cyclin B1 (Homo sapiens), sequence (P06493 whole entry, looked up): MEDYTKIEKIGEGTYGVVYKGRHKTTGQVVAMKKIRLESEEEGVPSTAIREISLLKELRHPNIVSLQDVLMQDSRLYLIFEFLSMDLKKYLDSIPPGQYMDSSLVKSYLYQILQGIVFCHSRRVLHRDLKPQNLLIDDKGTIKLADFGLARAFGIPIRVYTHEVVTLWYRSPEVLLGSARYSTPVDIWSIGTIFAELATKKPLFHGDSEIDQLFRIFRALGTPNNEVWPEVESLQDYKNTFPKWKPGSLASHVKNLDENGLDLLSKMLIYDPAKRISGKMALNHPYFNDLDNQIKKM
Cyclin-dependent kinase 1/cyclin B1 (Homo sapiens), sequence (P14635 whole entry, looked up): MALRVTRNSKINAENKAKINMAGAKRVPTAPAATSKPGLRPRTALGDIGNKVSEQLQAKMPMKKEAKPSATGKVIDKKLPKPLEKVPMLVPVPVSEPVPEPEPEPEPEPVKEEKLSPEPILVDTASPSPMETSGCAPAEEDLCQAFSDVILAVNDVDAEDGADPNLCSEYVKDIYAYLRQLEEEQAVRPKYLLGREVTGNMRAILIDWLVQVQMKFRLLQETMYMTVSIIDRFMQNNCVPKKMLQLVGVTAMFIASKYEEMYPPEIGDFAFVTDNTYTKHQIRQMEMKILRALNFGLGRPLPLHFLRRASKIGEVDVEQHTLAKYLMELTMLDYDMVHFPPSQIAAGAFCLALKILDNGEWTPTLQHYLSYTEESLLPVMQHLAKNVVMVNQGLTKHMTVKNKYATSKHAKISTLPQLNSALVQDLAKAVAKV

IC50 (T47D [4]): 0.358 µM
IC50 (NCI-H460 [8]): 0.359 µM
inhibition [9]: 71%
inhibition [11]: 7%
inhibition [13]: 98%
IC50 (CDK4/Cyclin D3): 0.142 µM
inhibition [17]: 29%
inhibition [18]: 86%
inhibition [19]: 65%
IC50 (CDK9/cyclin T1): 0.012 µM
inhibition [23]: 85%
inhibition [24]: 73%
inhibition [25]: 81%
inhibition [26]: 24%
SMILES: CN(C)C(=O)c1cc2cnc(Nc3ccc(NC(=O)C4(C(=O)Nc5ccc(F)cc5)CC4)cc3)nc2n1C1CCCC1
Activity (T47D [1]): Active
Activity (T47D [2]): Active
Activity (T47D [3]): 1.39%
TGI (4T1): Dose-dependent effect
inhibition of growth at 1 µM (SiHa): 36.5%
inhibition of growth at 10 µM (NCI-H460 [5]): 102%
Activity (T47D [6]): 0.52%
Activity (T47D [7]): 94.2%
Activity (T47D [10]): 2.69%
Activity (T47D [12]): 4.98%
inhibition (T47D [14]): Active
inhibition of growth at 1 µM (OVCAR-5): 65.4%
Activity (T47D [15]): 85%
Activity (T47D [16]): Active
Activity (T47D [20]): 3.28%
Activity (T47D [21]): 5.29%
inhibition of growth at 1 µM (HeLa): 49.8%
inhibition of growth at 10 µM (T47D [22]): 105%
inhibition of growth at 1 µM (NCI-H1299): 93.3%
inhibition of growth at 1 µM (A549): 86.6%
